Experimental data: ChEMBL document CHEMBL1122649, “3-Alkyl-2-aryl-3H-naphth[1,2-d]imidazoles, a novel class of nonacidic antiinflammatory agents” (J Med Chem, 1984)

Key:
Type in all cases: functional
Rattus norvegicus [1] = experiment: Antiinflammatory activity measured as the percentage inhibition of edema in carrageenan induced rat paw after peroral administration of 200 mg/kg of compound; conditions: route oral
In short: (§1)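 Female Wistar rats (120–150 g), 10 per dose, dosed orally with an aqueous suspension in 0.5% methocel (10 mL/kg) 1 h before 0.05 mL of 1% carrageenin in saline was injected into the right hind paw aponeurosis. Paw volume was read plethysmographically at injection and 4 h later. Inhibition is given relative to vehicle controls. Screening dose 200 mg/kg; 100 mg/kg was tested when inhibition exceeded 30%. Student's t test.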

Rattus norvegicus [2] = species: Rattus norvegicus; experiment: Compound was evaluated for its analgesic activity by Randall-Selitto test in comparison with that of Aspirine
In short: (§2)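 Randall–Selitto pain threshold, measured on the inflamed right hind paw of male Wistar rats (170–200 g), 10 per dose. Edema was induced with 0.1 mL of 20% yeast suspension in saline. Oral dosing in 0.5% methocel (10 mL/kg), highest dose one-fifth of LD50, then scaling down through 100, 50, 20, 10, 5 and 2 mg/kg. Threshold read before dosing, then hourly for 6 h. Potency expressed relative to aspirin = 1.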

Rattus norvegicus [3] = species: Rattus norvegicus; experiment: Compound was evaluated for its antipyretic activity by antipyresis effect in comparison with that of Aspirin.
In short: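 Male Sprague-Dawley rats (120–150 g), 6 per dose, starved 18 h and kept at 24 °C; rats above 38 °C were excluded. Fever was induced by subcutaneous 1 mL of filtered 5% peptone preincubated 48 h at 37 °C. Oral doses as in the analgesic test (top dose one-fifth of LD50, stepping down). Rectal thermocouple readings from 4 h after injection, then hourly for 4 h. Activity relative to aspirin = 1.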

Rattus norvegicus [4] = experiment: (§3) Compound was evaluated for its antiinflammatory activity by adjuvant-induced polyarthritis test in rats at a dosage of 100 mg/kg administered orally; conditions: route oral
In short: (§4)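 Female Wistar rats (130–150 g), 8 per dose. Killed Mycobacterium butyricum (0.6 mg in 0.1 mL mineral oil) was injected into the right hind plantar aponeurosis. Oral dosing in 0.5% methocel, once daily, curative scheme from day 14 to day 27. Read-outs: percent change in hind-paw volume versus controls; Newbould 0–4 lesion scores for front paws, tail and ears; plasma inflammation units by nephelometric turbidity before and after 30 min at 56 °C on day 27.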

Rattus norvegicus [5] = experiment: Compound was evaluated for its antiinflammatory activity in the cotton pellet induced granuloma(CPG) in normal rats at the dose 200 mg/kg p.o.; conditions: route oral
In short: (§5)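 Male Wistar rats (150–180 g), 7 per group. Two sterile 50 mg cotton pellets were implanted subcutaneously in the interscapular region under ether. Oral dosing in 0.5% methocel (10 mL/kg) daily for 6 days, starting 6 h after surgery. Animals were killed 24 h after the last dose; pellets with granuloma were dried 24 h at 80 °C. Percent inhibition versus vehicle controls.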

Rattus norvegicus [6] = experiment: Antiinflammatory activity was measured as the percentage inhibition of edema in carrageenan induced rat paw after peroral administration of 100 mg/kg of compound; conditions: route oral; in short: as §1
Rattus norvegicus [7] = experiment: Compound was evaluated for its gastroulcerogenic effect in rats at a peroral dose of 200 mg/kg; conditions: route oral
Rattus norvegicus [8] = experiment: as §3; set-up: unit not given beside the values; conditions: route oral; in short: as §4
Rattus norvegicus [9] = experiment: Compound was evaluated for its antiinflammatory activity in the cotton pellet induced granuloma(CPG) in normal rats at the dose 100 mg/kg p.o.; conditions: route oral; in short: as §5
Rattus norvegicus [10] = experiment: Compound was evaluated for its gastroulcerogenic effect in rats at a peroral dose of 200 mg/kg, P<0.05.; conditions: route oral
Rattus norvegicus [11] = experiment: Compound was evaluated for its antiinflammatory activity in the cotton pellet induced granuloma(CPG) in normal rats at the dose 50 mg/kg p.o.; conditions: route oral; in short: as §5
Rattus norvegicus [12] = experiment: Compound was evaluated for its antiinflammatory activity by adjuvant-induced polyarthritis test in rats at a dosage of 50 mg/kg administered orally; conditions: route oral; in short: as §4
Rattus norvegicus [13] = species: Rattus norvegicus; experiment: Compound was evaluated for its gastroulcerogenic effect with respect to treated and control groups. Treated and control groups are not statistically different when the index is <1; P<0.05.
Rattus norvegicus [14] = experiment: (§6) Compound was evaluated for its antiinflammatory activity by adjuvant-induced polyarthritis test in rats at a dosage of 200 mg/kg administered orally; conditions: route oral; in short: as §4
Rattus norvegicus [15] = experiment: as §6; set-up: unit not given beside the values; conditions: route oral; in short: as §4
Rattus norvegicus [16] = species: Rattus norvegicus; experiment: Compound was evaluated for its analgesic activity by Randall-Selitto test in comparison with that of Aspirin; in short: as §2
Rattus norvegicus [17] = experiment: Compound was evaluated for its antiinflammatory activity in the cotton pellet induced granuloma (CPG) in normal rats at the dose 200 mg/kg p.o.; conditions: route oral; in short: as §5

`Cn1c(-c2ccc(OCC(=O)O)cc2)nc2c3ccccc3ccc21` was tested, and the inhibition in vivo at 200 mg/kg (Rattus norvegicus [1]) was 7%.

In the case of `C=Cn1c(-c2ccc(OC)cc2)nc2c3ccccc3ccc21`, the Activity (Rattus norvegicus [2]) is reported as 1.1, the Activity (Rattus norvegicus [3]) is reported as 6.9 and the Arthritis scores (Rattus norvegicus [4]) is reported as 39. The Inflammation units (Rattus norvegicus [4]) was 61, the inhibition in vivo at 200 mg/kg (Rattus norvegicus [5]) was 31% and the inhibition in vivo at 100 mg/kg (Rattus norvegicus [6]) was 48%. The inhibition in vivo at 200 mg/kg (Rattus norvegicus [1]) was 58%, the Ulcerogenic index (Rattus norvegicus [7]) was 0.3 and the “Mean volume of hind paws” value (Rattus norvegicus [8]) was 34.

`COc1ccc(-c2nc3c(ccc4ccccc43)[nH]2)cc1` was tested, and the inhibition in vivo at 200 mg/kg (Rattus norvegicus [1]) was 10%.

`COc1ccc(-c2nc3c4ccccc4ccc3n2CC(C)C)cc1` gave an inhibition in vivo at 200 mg/kg (Rattus norvegicus [1]) of 30%.

Work on `Cn1c(-c2ccc(Cl)cc2)nc2c3ccccc3ccc21` yielded an inhibition in vivo at 200 mg/kg (Rattus norvegicus [1]) of 21%.

`COc1ccc(-c2nc3c4ccccc4ccc3n2C(C)C)cc1` [TOMOXIPROLE] showed an Activity (Rattus norvegicus [2]) of 2.2, an Activity (Rattus norvegicus [3]) of 0.7 and an Arthritis scores (Rattus norvegicus [4]) of 77. It also gave an Inflammation units (Rattus norvegicus [4]) of 93, an inhibition in vivo at 200 mg/kg (Rattus norvegicus [5]) of 45% and an inhibition in vivo at 100 mg/kg (Rattus norvegicus [6]) of 45%. For the same molecule, the inhibition in vivo at 200 mg/kg (Rattus norvegicus [1]) was 48% and the “Mean volume of hind paws” value (Rattus norvegicus [8]) was 43.

In the case of `COc1ccc(-c2nc3c4ccccc4ccc3n2C2CCCCC2)cc1`, the inhibition in vivo at 200 mg/kg (Rattus norvegicus [1]) is reported as 16%.

For `CC(C)Oc1ccc(-c2nc3c4ccccc4ccc3n2C)cc1`, the inhibition in vivo at 100 mg/kg (Rattus norvegicus [6]) was 25% and the inhibition in vivo at 200 mg/kg (Rattus norvegicus [1]) was 31%.

Molecule `CN(C)c1ccc(-c2nc3c4ccccc4ccc3n2C)cc1` has an inhibition in vivo at 100 mg/kg (Rattus norvegicus [9]) of 24%, an inhibition in vivo at 100 mg/kg (Rattus norvegicus [6]) of 54% and an inhibition in vivo at 200 mg/kg (Rattus norvegicus [1]) of 68%. It also gave a Ulcerogenic index (Rattus norvegicus [10]) of 1.07.

`CCCCC1C(=O)N(c2ccccc2)N(c2ccccc2)C1=O` [PHENYLBUTAZONE] showed an Activity (Rattus norvegicus [2]) of 6.5, an Activity (Rattus norvegicus [3]) of 4 and an inhibition in vivo at 50 mg/kg (Rattus norvegicus [11]) of 38%. The Arthritis scores (Rattus norvegicus [12]) was 58, the Inflammation units (Rattus norvegicus [12]) was 68 and the “Mean volume of hind paws” value (Rattus norvegicus [12]) was 45. For the same molecule, the Ulcerogenic index (Rattus norvegicus [10]) was 1.4.

`Cn1c(-c2ccccc2)nc2c3ccccc3ccc21` gave an Activity (Rattus norvegicus [2]) of 0.9, an Activity (Rattus norvegicus [3]) of 9.1 and an inhibition in vivo at 200 mg/kg (Rattus norvegicus [5]) of 24%. It also gave an inhibition in vivo at 100 mg/kg (Rattus norvegicus [6]) of 37%, an inhibition in vivo at 200 mg/kg (Rattus norvegicus [1]) of 42% and a Ulcerogenic index (Rattus norvegicus [13]) of 0.33.

With `CCCCn1c(-c2ccc(OC)cc2)nc2c3ccccc3ccc21` the inhibition in vivo at 200 mg/kg (Rattus norvegicus [1]) was 25%.

Work on `CCn1c(-c2ccc(OC)cc2)nc2c3ccccc3ccc21` yielded an Activity (Rattus norvegicus [2]) of 1.1, an Activity (Rattus norvegicus [3]) of 2.9 and an Arthritis scores (Rattus norvegicus [14]) of 21. It also gave an Inflammation units (Rattus norvegicus [14]) of 35, an inhibition in vivo at 200 mg/kg (Rattus norvegicus [5]) of 31% and an inhibition in vivo at 100 mg/kg (Rattus norvegicus [6]) of 49%. The inhibition in vivo at 200 mg/kg (Rattus norvegicus [1]) was 52%, the “Mean volume of hind paws” value (Rattus norvegicus [15]) was 21 and the Ulcerogenic index (Rattus norvegicus [10]) was 0.09.

`CCC(C)n1c(-c2ccc(OC)cc2)nc2c3ccccc3ccc21` (centres undefined) gave an inhibition in vivo at 200 mg/kg (Rattus norvegicus [1]) of 18%.

With `Cl.Cn1c(-c2ccccn2)nc2c3ccccc3ccc21` the inhibition in vivo at 200 mg/kg (Rattus norvegicus [1]) was 24%.

For `COc1ccc(-c2nc3c4ccccc4ccc3n2C)cc1`, the Activity (Rattus norvegicus [16]) was 1.2, the Activity (Rattus norvegicus [3]) was 1 and the Arthritis scores (Rattus norvegicus [14]) was 40. It also gave an Inflammation units (Rattus norvegicus [14]) of 46, an inhibition in vivo at 200 mg/kg (Rattus norvegicus [17]) of 40% and an inhibition in vivo at 100 mg/kg (Rattus norvegicus [6]) of 41%. The inhibition in vivo at 200 mg/kg (Rattus norvegicus [1]) was 53%, the “Mean volume of hind paws” value (Rattus norvegicus [15]) was 33 and the Ulcerogenic index (Rattus norvegicus [10]) was 0.31.

Work on `CC(=O)Oc1ccccc1C(=O)O` [ASPIRIN] yielded an Activity (Rattus norvegicus [2]) of 1, an Activity (Rattus norvegicus [3]) of 1 and an inhibition in vivo at 50 mg/kg (Rattus norvegicus [11]) of 24%. The Ulcerogenic index (Rattus norvegicus [10]) was 1.6.

`COc1ccc(-c2nc3c4ccccc4ccc3n2C(C)CO)cc1` (centres undefined) gave an inhibition in vivo at 100 mg/kg (Rattus norvegicus [6]) of 31% and an inhibition in vivo at 200 mg/kg (Rattus norvegicus [1]) of 35%.

Molecule `CNc1ccc(-c2nc3c4ccccc4ccc3n2C)cc1` has an inhibition in vivo at 100 mg/kg (Rattus norvegicus [9]) of 33%, an inhibition in vivo at 100 mg/kg (Rattus norvegicus [6]) of 47% and an inhibition in vivo at 200 mg/kg (Rattus norvegicus [1]) of 59%. It also gave a Ulcerogenic index (Rattus norvegicus [10]) of 0.16.

In the case of `Cc1ccc(-c2nc3c4ccccc4ccc3n2C)cc1`, the inhibition in vivo at 200 mg/kg (Rattus norvegicus [1]) is reported as 21%.

Work on `C=C(C)n1c(-c2ccc(OC)cc2)nc2c3ccccc3ccc21` yielded an Arthritis scores (Rattus norvegicus [4]) of 70, an Inflammation units (Rattus norvegicus [4]) of 68 and an inhibition in vivo at 100 mg/kg (Rattus norvegicus [6]) of 54%. The inhibition in vivo at 200 mg/kg (Rattus norvegicus [1]) was 58% and the “Mean volume of hind paws” value (Rattus norvegicus [8]) was 38.

`Cn1c(-c2cccc(Cl)c2)nc2c3ccccc3ccc21` showed an inhibition in vivo at 200 mg/kg (Rattus norvegicus [1]) of 7%.
